Laboratory results taken from ChEMBL document CHEMBL5661979, “Pharmacological inhibition of BMK1 suppresses tumor growth through promyelocytic leukemia protein” (Cancer Cell, 2010).

How the values were obtained:
[1] = Inhibition of MST4/YSK1 in human HeLa cells lysate at 2 uM pre incubated for 15 mins followed by ATP acyl phosphate probe addition and measured after 10 mins by LC-MS/MS analysis relative to control; details: 25 min, condition cancer
[2] = biological target: Ribosomal protein S6 kinase beta-1 (Homo sapiens, UniProt P23443); test: Inhibition of P70S6K in human HeLa cells lysate at 50 uM pre incubated for 15 mins followed by ATP acyl phosphate probe addition and measured after 10 mins by LC-MS/MS analysis relative to control; format: subcellular; details: time 25.0 min
[3] = biological target: T1, Scaffold protein ILK (Homo sapiens) (UniProt Q13418); test: Inhibition of ILK in human HeLa cells lysate at 2 uM pre incubated for 15 mins followed by ATP acyl phosphate probe addition and measured after 10 mins by LC-MS/MS analysis relative to control; format: subcellular; details: time 25.0 min
T1 sequence (whole entry): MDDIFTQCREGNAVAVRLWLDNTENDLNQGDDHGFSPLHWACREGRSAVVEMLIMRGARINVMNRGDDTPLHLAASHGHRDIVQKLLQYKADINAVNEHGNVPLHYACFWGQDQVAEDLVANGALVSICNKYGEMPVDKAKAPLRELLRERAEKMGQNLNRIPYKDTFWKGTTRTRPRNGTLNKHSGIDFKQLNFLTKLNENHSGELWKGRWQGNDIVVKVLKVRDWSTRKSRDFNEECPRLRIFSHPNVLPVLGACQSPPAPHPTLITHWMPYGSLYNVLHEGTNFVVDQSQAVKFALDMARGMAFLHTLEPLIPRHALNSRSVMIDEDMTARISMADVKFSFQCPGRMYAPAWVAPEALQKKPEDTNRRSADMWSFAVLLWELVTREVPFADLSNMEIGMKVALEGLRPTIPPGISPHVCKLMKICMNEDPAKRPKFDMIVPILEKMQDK

[4] = Toxicity in C57Bl/6 mouse assessed as effect on calcium level at 50 mg/kg, ip for 14 days (reference value: 9.9 mg/dl); format: organism-based; details: in vivo, 336 h, time 14 day
[5] = biological target: T2, Serine/threonine-protein kinase A-Raf (Homo sapiens) (UniProt P10398); test: Inhibition of ARAF in human HeLa cells lysate at 50 uM pre incubated for 15 mins followed by ATP acyl phosphate probe addition and measured after 10 mins by LC-MS/MS analysis relative to control; format: subcellular; details: time 25.0 min
T2 sequence (whole entry): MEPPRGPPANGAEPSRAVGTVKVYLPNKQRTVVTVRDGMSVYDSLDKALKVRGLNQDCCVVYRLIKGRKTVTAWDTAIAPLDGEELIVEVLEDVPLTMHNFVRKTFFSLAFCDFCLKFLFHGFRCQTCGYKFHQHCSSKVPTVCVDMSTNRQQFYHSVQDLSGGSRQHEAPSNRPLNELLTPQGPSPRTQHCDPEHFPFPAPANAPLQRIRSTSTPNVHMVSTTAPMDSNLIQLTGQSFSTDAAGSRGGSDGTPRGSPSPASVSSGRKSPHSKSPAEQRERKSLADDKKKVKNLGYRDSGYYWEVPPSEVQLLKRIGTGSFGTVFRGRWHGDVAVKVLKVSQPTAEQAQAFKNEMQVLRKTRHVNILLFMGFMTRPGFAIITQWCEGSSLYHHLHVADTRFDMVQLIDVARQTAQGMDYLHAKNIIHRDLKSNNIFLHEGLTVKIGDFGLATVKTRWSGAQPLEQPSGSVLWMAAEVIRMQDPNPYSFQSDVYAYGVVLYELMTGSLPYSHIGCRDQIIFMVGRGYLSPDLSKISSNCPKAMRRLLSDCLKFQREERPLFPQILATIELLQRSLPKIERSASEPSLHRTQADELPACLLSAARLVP
Summary of the method: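 KiNativ-type profiling in HeLa lysate (5 mg/mL total protein). Lysate preincubated 15 min with inhibitor at 50, 10, 2, 0.8 or 0 μM, then ATP or ADP acylphosphate probe added (5 μM final) for 10 min. Reaction stopped with urea and analysed by targeted MS, using up to four fragment ions per kinase peptide-probe conjugate. % inhibition calculated against untreated lysate. Duplicate reactions.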

[6] = biological target: T3, Dual specificity mitogen-activated protein kinase kinase 6 (Homo sapiens) (UniProt P52564); test: Inhibition of MAP2K6 in human HeLa cells lysate at 2 uM pre incubated for 15 mins followed by ATP acyl phosphate probe addition and measured after 10 mins by LC-MS/MS analysis relative to control; format: subcellular; details: time 25.0 min
T3 sequence (whole entry): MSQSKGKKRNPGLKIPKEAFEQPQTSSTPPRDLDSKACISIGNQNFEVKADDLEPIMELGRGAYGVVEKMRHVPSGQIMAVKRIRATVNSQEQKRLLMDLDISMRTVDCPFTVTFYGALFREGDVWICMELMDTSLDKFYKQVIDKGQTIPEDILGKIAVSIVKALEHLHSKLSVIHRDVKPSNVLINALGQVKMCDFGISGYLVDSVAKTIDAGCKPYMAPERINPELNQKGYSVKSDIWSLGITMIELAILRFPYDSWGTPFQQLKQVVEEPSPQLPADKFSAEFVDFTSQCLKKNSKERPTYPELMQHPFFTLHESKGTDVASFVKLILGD

[7] = biological target: T4, Serine/threonine-protein kinase 3 (Homo sapiens) (UniProt Q13188); test: Inhibition of MST2 in human HeLa cells lysate at 50 uM pre incubated for 15 mins followed by ADP acyl phosphate probe addition and measured after 10 mins by LC-MS/MS analysis relative to control; format: subcellular; details: time 25.0 min
T4 sequence (whole entry): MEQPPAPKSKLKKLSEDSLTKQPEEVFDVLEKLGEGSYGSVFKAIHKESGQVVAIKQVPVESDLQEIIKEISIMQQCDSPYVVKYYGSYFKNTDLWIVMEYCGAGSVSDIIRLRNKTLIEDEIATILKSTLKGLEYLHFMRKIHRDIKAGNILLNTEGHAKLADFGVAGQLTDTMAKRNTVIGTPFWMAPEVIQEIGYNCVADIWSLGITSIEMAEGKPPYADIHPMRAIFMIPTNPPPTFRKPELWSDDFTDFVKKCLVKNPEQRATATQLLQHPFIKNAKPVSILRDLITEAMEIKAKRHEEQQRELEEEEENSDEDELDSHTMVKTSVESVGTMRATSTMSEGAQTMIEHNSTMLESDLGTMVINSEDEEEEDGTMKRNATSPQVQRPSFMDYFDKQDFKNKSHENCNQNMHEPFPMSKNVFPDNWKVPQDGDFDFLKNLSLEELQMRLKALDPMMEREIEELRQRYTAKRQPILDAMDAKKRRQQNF

Focal adhesion kinase 1 = Focal adhesion kinase 1 (Homo sapiens, UniProt Q05397); test: Inhibition of FAK in human HeLa cells lysate pre incubated for 15 mins followed by ADP acyl phosphate probe addition and measured after 10 mins by LC-MS/MS analysis; format: subcellular
[8] = biological target: Tyrosine-protein kinase Fer (Homo sapiens, UniProt P16591); test: Inhibition of FER in human HeLa cells lysate at 2 uM pre incubated for 15 mins followed by ATP acyl phosphate probe addition and measured after 10 mins by LC-MS/MS analysis relative to control; format: subcellular; details: time 25.0 min
Sequence of Tyrosine-protein kinase Fer (P16591 whole entry, looked up): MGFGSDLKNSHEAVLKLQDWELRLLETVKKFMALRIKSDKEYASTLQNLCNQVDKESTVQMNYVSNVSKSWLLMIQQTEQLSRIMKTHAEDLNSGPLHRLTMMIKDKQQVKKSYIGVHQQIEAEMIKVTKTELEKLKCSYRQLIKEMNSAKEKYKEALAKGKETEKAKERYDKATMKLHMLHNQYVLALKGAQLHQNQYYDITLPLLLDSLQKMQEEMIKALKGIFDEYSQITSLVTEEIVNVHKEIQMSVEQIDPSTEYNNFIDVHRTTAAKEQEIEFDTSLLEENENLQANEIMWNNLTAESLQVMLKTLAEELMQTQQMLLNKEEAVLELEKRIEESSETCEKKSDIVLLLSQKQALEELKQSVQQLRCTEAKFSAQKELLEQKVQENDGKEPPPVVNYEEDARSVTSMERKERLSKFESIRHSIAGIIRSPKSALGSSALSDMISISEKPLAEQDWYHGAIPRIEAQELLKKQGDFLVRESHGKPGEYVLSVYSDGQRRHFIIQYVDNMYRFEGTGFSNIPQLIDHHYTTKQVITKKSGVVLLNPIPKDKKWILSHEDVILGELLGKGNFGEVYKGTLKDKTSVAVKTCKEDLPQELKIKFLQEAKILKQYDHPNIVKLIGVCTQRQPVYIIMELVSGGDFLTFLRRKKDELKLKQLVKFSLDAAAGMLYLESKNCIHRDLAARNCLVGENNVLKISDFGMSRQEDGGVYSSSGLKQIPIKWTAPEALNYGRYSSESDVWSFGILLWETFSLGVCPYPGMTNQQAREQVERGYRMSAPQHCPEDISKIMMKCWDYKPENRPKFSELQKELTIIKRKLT

Sequence of Ribosomal protein S6 kinase beta-1 (P23443 whole entry, looked up): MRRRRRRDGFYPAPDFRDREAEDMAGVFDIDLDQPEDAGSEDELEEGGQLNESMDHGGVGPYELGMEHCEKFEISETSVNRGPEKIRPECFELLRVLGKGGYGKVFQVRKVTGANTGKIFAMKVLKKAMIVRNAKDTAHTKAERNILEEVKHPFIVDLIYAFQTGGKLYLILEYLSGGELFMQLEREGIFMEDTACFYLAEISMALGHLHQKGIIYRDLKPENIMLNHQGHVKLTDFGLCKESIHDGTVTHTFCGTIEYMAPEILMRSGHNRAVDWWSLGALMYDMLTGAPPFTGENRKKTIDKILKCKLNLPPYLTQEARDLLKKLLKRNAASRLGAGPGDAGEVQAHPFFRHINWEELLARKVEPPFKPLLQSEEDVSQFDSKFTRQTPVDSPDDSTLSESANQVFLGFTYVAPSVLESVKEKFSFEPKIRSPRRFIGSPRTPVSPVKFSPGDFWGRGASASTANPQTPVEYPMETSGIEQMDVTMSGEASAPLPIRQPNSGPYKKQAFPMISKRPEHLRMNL
Sequence of Focal adhesion kinase 1 (Q05397 whole entry): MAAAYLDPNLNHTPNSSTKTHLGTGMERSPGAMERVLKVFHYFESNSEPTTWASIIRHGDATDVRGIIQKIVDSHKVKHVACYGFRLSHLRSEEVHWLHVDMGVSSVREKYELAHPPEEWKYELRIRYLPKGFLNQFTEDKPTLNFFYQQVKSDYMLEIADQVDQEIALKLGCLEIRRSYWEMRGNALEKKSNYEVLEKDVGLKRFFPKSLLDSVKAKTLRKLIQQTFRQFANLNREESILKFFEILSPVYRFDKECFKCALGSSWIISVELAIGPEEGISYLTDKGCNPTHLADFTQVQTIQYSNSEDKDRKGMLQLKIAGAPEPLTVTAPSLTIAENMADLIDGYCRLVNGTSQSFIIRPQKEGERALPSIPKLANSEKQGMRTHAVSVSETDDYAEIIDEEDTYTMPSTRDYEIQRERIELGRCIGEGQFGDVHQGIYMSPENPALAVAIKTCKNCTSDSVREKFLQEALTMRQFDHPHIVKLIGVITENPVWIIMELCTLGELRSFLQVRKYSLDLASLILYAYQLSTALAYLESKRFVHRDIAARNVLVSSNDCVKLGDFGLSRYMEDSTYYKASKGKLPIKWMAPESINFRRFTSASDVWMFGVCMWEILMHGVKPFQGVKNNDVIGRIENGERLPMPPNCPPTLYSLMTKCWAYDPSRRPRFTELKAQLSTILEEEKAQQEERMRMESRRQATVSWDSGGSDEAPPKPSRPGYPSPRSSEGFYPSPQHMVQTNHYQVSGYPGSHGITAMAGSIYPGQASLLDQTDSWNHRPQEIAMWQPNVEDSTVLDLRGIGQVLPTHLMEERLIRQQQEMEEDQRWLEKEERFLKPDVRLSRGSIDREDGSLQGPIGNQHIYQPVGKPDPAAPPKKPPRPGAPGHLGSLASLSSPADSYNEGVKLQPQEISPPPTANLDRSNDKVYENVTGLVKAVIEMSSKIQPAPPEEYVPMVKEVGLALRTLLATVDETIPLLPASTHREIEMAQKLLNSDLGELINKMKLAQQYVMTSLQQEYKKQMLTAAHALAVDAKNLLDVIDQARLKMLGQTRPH

CCOc1cc(N2CCC(O)CC2)ccc1Nc1ncc2c(n1)N(C)c1ccccc1C(=O)N2C
inhibition at 2 µM [1]: -6.9% | inhibition [2]: -3.8% | inhibition [3]: 13.4% | Activity [4]: 9.1 mg/dL | inhibition [5]: 4.3% | inhibition [6]: -4% | inhibition [7]: 7.2% | IC50 (Focal adhesion kinase 1): 39 µM | inhibition [8]: 8%
